Only some compounds are listed: those with a hit (about 5.1% of all), similar ones and a draw of the others.
STAT1 inh: STAT1 signaling inhibitors, primary screen, cell-based, HTS, luciferase reporter; NIH 3T3 STAT1-luciferase reporter, IFN-gamma, luminescence; inhibition, % at 5.5 µM; 200,000 tested, 0.35% active;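 active = inhibition above a set limit, the mean inhibition across all tested compounds plus 3 SD, cut at about 34% in these data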
NF-kB expr up: activators of NF-kB expression in neurons, primary screen, cell-based, HTS; 190,000 tested, 1.6% active; human neuronal cells, NF-kB reporter expression; active compounds read high; fold change at 12.5 µM; in the data active = fold change above about 3.3
STAT1 act-1: STAT1 signaling activators, primary screen, cell-based, HTS, luciferase reporter; 200,000 tested, 2.6% active; NIH 3T3 STAT1-luciferase reporter, IFN-gamma, luminescence; 100% = IFN-gamma alone, no compound; activation (% of control), % at 5.5 µM;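 active = activation above the screen-wide mean activation plus 3 SD, cut at about 130% in these data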
STAT3 inh: IL-6 driven STAT3 reporter inhibitors, primary screen, U3A cells, luciferase, luminescence, MLSCN library; IL-6 STAT3-luciferase reporter; host cell line lacks STAT1; inhibition, % at 5.5 µM; 190,000 tested, 0.89% active;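 active = inhibition above the mean inhibition across all screened compounds plus 3 SD, cut at about 44% in these data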
STAT3 act-1: IL-6 driven STAT3 reporter potentiators, primary screen, U3A cells, luciferase, luminescence, MLSCN library; 190,000 tested, 0.91% active; AID 871, 2007; activation (% of control), % at 5.6 µM; IL-6 STAT3-luciferase reporter; 100% = signal with IL-6 EC80 alone;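 active = activation above the screen-wide mean of compound activation plus 3 SD, cut at about 130% in these data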
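Material: human U3A cells carrying STAT3-luciferase construct. Measured by: reporter luminescence signal. Timing: compound 1 h, then IL-6 6 h at 37 °C.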
APP 5'UTR act: activators of APP 5'UTR luciferase reporter, primary screen, SH-SY5Y cells | SH-SY5Y APP 5'UTR luciferase reporter, luminescence; zero percent = DMSO vehicle wells | AID 1276, 2008 | 190,000 tested, 1% active | activation, % at 2 µM;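 active = activation above a set limit, based on mean plus 3 SD of controls, cut at about 140% in these data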
STAT3 act-2: STAT3 reporter potentiators, retest of hits, confirmation, U3A cells, luciferase, luminescence. shares compounds with STAT3 act-1. IL-6 potentiation; U3A cells lack STAT1; 100 means same as IL-6 alone. potentiation (% of control), % at 5.7 µM. 1,200 tested, 64% active. AID 1267, 2008;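 active = percent activation of the STAT3 luciferase reporter above a set limit taken from the earlier primary screen, cut at about 130% in these data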
NFkB act STAT3ct: NF-kB reporter activators in human cells, counter-screen for STAT3 activator project; activation (% of control), % at 5.7 µM; AID 1309, 2008; NF-kappaB reporter activation; shares compounds with STAT3 act-1; 1,200 tested, 11% active; in the data active = activation above about 120%;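 also: reporter induced by TNF-alpha stimulation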
STAT1 act-2: STAT1 reporter activators, IFN-gamma induced, counter-screen for STAT3 activator project, cell-based, NIH 3T3, luciferase luminescence; shares compounds with STAT3 act-1; NIH 3T3 STAT1-luciferase reporter; activation (% of control), % at 5.7 µM; 1,200 tested, 13% active; AID 1318, 2008;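 active = activation above the solvent-only control well mean plus 3 SD, set per screening run, cut at about 120% in these data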
Numbers stand for hits.

CCOC(=O)c1[nH]c2ccccc2c1NC(=S)Nc1ccccc1C was read as STAT1 inh inactive, NF-kB expr up inactive, STAT1 act-1 inactive, STAT3 inh inactive, STAT3 act-1 151.5, APP 5'UTR act inactive, STAT3 act-2 155.1, NFkB act STAT3ct inactive and STAT1 act-2 inactive.
For O=C(Nc1cc(C(F)(F)F)ccc1N1CCOCC1)C1Cc2ccccc2CN1C(=O)c1ccco1 (centres undefined) the results were STAT1 inh inactive, NF-kB expr up inactive, STAT1 act-1 inactive, STAT3 inh inactive, STAT3 act-1 139, APP 5'UTR act inactive, STAT3 act-2 inactive, NFkB act STAT3ct inactive and STAT1 act-2 inactive.
`CC(=O)N1CCC(=NNc2nc3ccccc3[nH]2)CC1` gave STAT1 inh inactive, NF-kB expr up inactive, STAT1 act-1 inactive, STAT3 inh inactive, STAT3 act-1 143.3, APP 5'UTR act inactive, STAT3 act-2 143.8, NFkB act STAT3ct inactive and STAT1 act-2 inactive.
`CC(C)N(CCO)C(=O)CCc1nnc(CCCc2ccccc2)o1` gave STAT1 inh inactive, NF-kB expr up inactive, STAT1 act-1 inactive, STAT3 inh inactive, STAT3 act-1 inactive and APP 5'UTR act inactive.
`CC(C)C(=O)Nc1ccc(C(=O)Nc2nnc(C(C)C)s2)cc1` gave STAT1 inh inactive, NF-kB expr up inactive, STAT1 act-1 inactive, STAT3 inh inactive, STAT3 act-1 inactive and APP 5'UTR act inactive.
For CSCCC(NC(C)=O)C(=O)Oc1ccc2c3c(c(=O)oc2c1)CCCC3 (centres undefined) the results were STAT1 inh inactive, NF-kB expr up inactive, STAT1 act-1 inactive, STAT3 inh inactive, STAT3 act-1 inactive and APP 5'UTR act inactive.
`CCOC(=O)c1cnn(-c2ncnc3sc4c(c23)CCC4)c1N` gave STAT1 inh inactive, NF-kB expr up inactive, STAT1 act-1 inactive, STAT3 inh inactive, STAT3 act-1 148.3, APP 5'UTR act inactive, STAT3 act-2 149.4, NFkB act STAT3ct inactive and STAT1 act-2 inactive.
For CCOC(=O)c1cnn(-c2cc(C)c3ccccc3n2)c1N the results were STAT1 inh inactive, NF-kB expr up inactive, STAT1 act-1 inactive, STAT3 inh inactive, STAT3 act-1 169.6, APP 5'UTR act inactive, STAT3 act-2 173.0, NFkB act STAT3ct inactive and STAT1 act-2 inactive.
Screening O=C(CSc1ncc(-c2ccccc2)n1C1CCCC1)N1CCc2ccccc21 returned STAT1 inh inactive, NF-kB expr up inactive, STAT1 act-1 inactive, STAT3 inh inactive, STAT3 act-1 141.3, APP 5'UTR act inactive, STAT3 act-2 inactive, NFkB act STAT3ct inactive and STAT1 act-2 inactive.
Screening O=c1oc(-c2cccs2)nc2sc3c(c12)CCCCC3 returned STAT1 inh inactive, STAT1 act-1 inactive, STAT3 inh inactive, STAT3 act-1 inactive and APP 5'UTR act inactive.
For C=CCOc1ccc(C(=O)CC)cc1OC the results were STAT1 inh inactive, NF-kB expr up inactive, STAT1 act-1 inactive, STAT3 inh inactive, STAT3 act-1 inactive and APP 5'UTR act inactive.
CCC(=O)OCC(=O)c1cc(C)n(-c2ccc(Br)cc2)c1C was read as STAT1 inh inactive, NF-kB expr up inactive, STAT1 act-1 inactive, STAT3 inh inactive, STAT3 act-1 inactive and APP 5'UTR act inactive.
`CCOC(=O)C1=C(C)N=C2SC(C(=O)OC)=CC(=O)N2C1c1cc(OC)c(OC)c(OC)c1` (centres undefined) gave STAT1 inh inactive, NF-kB expr up inactive, STAT1 act-1 inactive, STAT3 inh inactive, STAT3 act-1 inactive and APP 5'UTR act inactive.
For O=C(/C=C/c1ccc2c(c1)OCO2)Nc1nc(-c2ccc(F)cc2F)cs1 the results were STAT1 inh inactive, NF-kB expr up inactive, STAT1 act-1 inactive, STAT3 inh inactive, STAT3 act-1 inactive and APP 5'UTR act inactive.
`CCCCN(C(=O)CSc1nncn1-c1ccccc1)c1c(N)n(Cc2ccccc2)c(=O)[nH]c1=O` gave STAT1 inh inactive, NF-kB expr up inactive, STAT1 act-1 inactive, STAT3 inh inactive and STAT3 act-1 inactive.
O=C(/C=C/c1ccc2c(c1)OCO2)Nc1nc(-c2ccc(F)cc2)cs1 was read as STAT1 inh inactive, NF-kB expr up inactive, STAT1 act-1 inactive, STAT3 inh inactive, STAT3 act-1 inactive and APP 5'UTR act inactive.
For CCOC(=O)Cc1cc(=O)[nH]c(/N=C(\N)Nc2ccc(C)cc2C)n1 the results were STAT1 inh inactive, NF-kB expr up inactive, STAT1 act-1 inactive, STAT3 inh inactive, STAT3 act-1 136.0, APP 5'UTR act inactive, STAT3 act-2 inactive, NFkB act STAT3ct inactive and STAT1 act-2 inactive.
`N#Cc1ccsc1NC(=O)CSc1ncnc2ccccc12` gave STAT1 inh inactive, NF-kB expr up inactive, STAT1 act-1 inactive, STAT3 inh inactive, STAT3 act-1 148, APP 5'UTR act inactive, STAT3 act-2 144, NFkB act STAT3ct inactive and STAT1 act-2 inactive.
`CCOC(=O)c1cnc(SCC(=O)c2ccc(C)cc2)nc1N` gave STAT1 inh inactive, NF-kB expr up inactive, STAT1 act-1 inactive, STAT3 inh inactive, STAT3 act-1 inactive and APP 5'UTR act inactive.
`CCOC(=O)c1cnn(-c2ncnc3sc(CC)cc23)c1N` gave STAT1 inh inactive, NF-kB expr up inactive, STAT1 act-1 inactive, STAT3 inh inactive, STAT3 act-1 143.9, APP 5'UTR act inactive, STAT3 act-2 146.8, NFkB act STAT3ct inactive and STAT1 act-2 inactive.
For C=CC[n+]1c(-c2ccc(OC)cc2)csc1NNC(=O)Nc1ccccc1 the results were STAT1 inh inactive, NF-kB expr up inactive, STAT1 act-1 inactive, STAT3 inh inactive, STAT3 act-1 inactive and APP 5'UTR act inactive.
For COc1ccc(-n2c(SCC(=O)NCc3ccco3)nc3c([nH]c4ccccc43)c2=O)cc1 the results were STAT1 inh inactive, NF-kB expr up inactive, STAT1 act-1 inactive, STAT3 inh inactive, STAT3 act-1 154, APP 5'UTR act inactive, STAT3 act-2 137, NFkB act STAT3ct inactive and STAT1 act-2 inactive.
`CCCCNC(=S)N(Cc1c(C)noc1C)c1ccccc1` gave STAT1 inh inactive, NF-kB expr up inactive, STAT1 act-1 inactive, STAT3 inh inactive, STAT3 act-1 inactive and APP 5'UTR act inactive.

Bioassay records: PubChem, several laboratories
